Measurements of several laboratories.
Each line is one published result; the experiments were not run side by side.
Target: Receptor tyrosine-protein kinase erbB-2 (ERBB2, Homo sapiens, UniProt P04626)

SMILES | effect on | technique | concentration | remaining binding [%]
COc1cc(-c2cn(C3CCc4c(F)cccc4N(CC(F)(F)F)C3=O)nn2)ccc1-n1cnc(C)c1 (stereo not shown) | cell-free assay | competition with immobilised ligand | 1 µM | 100
c1cnn2ncc(-c3ccnc(N4CCC45COC5)n3)c2c1 | binding | – | 1 µM | 86
Nc1ncc2c(n1)-c1c([nH]c3ccc(C#CC4CC4)cc13)CCCC2 | binding | competition with immobilised ligand | 1 µM | 91
O=C(c1ccc(Nc2ncc(Cl)c(-c3cc4ccccc4s3)n2)cc1)N1CCC(N2CCCC2)CC1 | binding | competition with immobilised ligand | 1 µM | 100
CN(C)c1nccc(-c2cnn3ncccc23)n1 | binding | – | 1 µM | 100
N#Cc1ccccc1CSc1nnc2c(n1)[nH]c1ccccc12 | binding | competition with immobilised ligand | 10 µM | 94
N#CC1(c2ccccn2)CCN(Cc2cc(C(=O)N3CCCC3)c(=O)n3ccccc23)CC1 | cell-free assay | competition with immobilised ligand | 1 µM | 95
CN(c1nccc(-c2cnn3ncccc23)n1)C1CC1 | binding | – | 1 µM | 85
COc1cccc(CNC(=O)c2nc3scc(COCc4ccc(C(=O)O)cc4)c3c(=O)[nH]2)c1 | cell-free assay | competition with immobilised ligand | 1 µM | 97.2
Cc1cnc(Nc2ccc(C(=O)N3CCC(N4CCCC4)CC3)cc2)nc1-c1cc2ccccc2s1 | binding | competition with immobilised ligand | 1 µM | 64
O=C(Nc1cnc(Oc2ccc(F)cc2)nc1)N1CCc2ncccc2[C@@H]1c1ccc(F)cc1 | cell-free assay | competition with immobilised ligand | 1 µM | 80
COc1ncc2cc3ccccc3nc2c1C#N | cell-free assay | competition with immobilised ligand | 5 µM | 70
O=C(Nc1cccnn1)N1CC(C/C=C/c2cncc(Oc3ccc(C(F)(F)F)cn3)n2)C1 | cell-free assay | competition with immobilised ligand | 1 µM | 83
COc1cnc(Nc2cccc(S(N)(=O)=O)c2)nc1N1CCN(c2ccccc2)CC1 | binding | competition with immobilised ligand | 1 µM | 100
c1cncc(-c2cccc(Nc3nccc(NC4CCCCC4)n3)c2)c1 | binding | competition with immobilised ligand | 10 µM | 51
CN(C)c1ncc(F)c(-c2cnn3ncccc23)n1 | binding | – | 1 µM | 98
